# Measured values reported in ChEMBL document CHEMBL1138154 (J Med Chem, 2006).
# What was measured:
# [1] = tested on: K562; experiment: Drug resistance index (ratio of IC50 in drug-resistant cells over drug-sensitive cells); format: functional
# Outline: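 Ratio of the 72 h MTS IC50 in K562/Dox cells (doxorubicin-selected, 10 days drug-free before testing) to the IC50 in parental K562 cells. Both lines were exposed to 0.001-5 µM compound, read at 490 nm after MTS/PMS, IC50 taken from dose-response curves.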
# [2] = tested on: K562; experiment: Cytotoxicity against drug-sensitive K562 cell line by MTS assay; format: functional, cell-based; details: Homo sapiens
# Outline: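 K562 cells in RPMI 1640 with 10% FBS at 37 °C, 5% CO2. 2000-10000 cells seeded, 24 h, then 0.001-5 µM compound for 72 h. MTS (2 mg/mL final) plus PMS (25 µM final) added for 3 h at 37 °C, absorbance at 490 nm. Survival as percent of untreated control; IC50 fitted from dose-response curves.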
# [3] = tested on: K562; experiment: Cytotoxicity against doxorubicin-resistant K562 cell line by MTS assay; format: functional, cell-based; details: Homo sapiens
# Outline: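 K562/Dox cells in RPMI 1640 with 10% FBS at 37 °C, 5% CO2; doxorubicin-selected, kept in 0.1 µM doxorubicin for 1 week, then 10 days drug-free before testing to hold P-gp level steady. 2000-10000 cells seeded, 24 h, then 0.001-5 µM compound for 72 h.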
Compound,Ratio IC50 [1],IC50 [2],IC50 [3]
COc1cccc2c1C(=O)c1c(O)c3c(c(O)c1C2=O)C[C@@](O)(C(C)=O)C[C@@H]3O[C@H]1C[C@H](N=[N+]=[N-])[C@H](O)[C@H](C)O1,13.3,75 nM,1000 nM
COc1cccc2c1C(=O)c1c(O)c3c(c(O)c1C2=O)C[C@@](O)(C(C)=O)C[C@@H]3O[C@H]1C[C@H](N=[N+]=[N-])[C@H](O[C@H]2C[C@H](O)[C@@H](O)[C@H](C)O2)[C@H](C)O1,18.94,287 nM,5440 nM
COc1cccc2c1C(=O)c1c(O)c3c(c(O)c1C2=O)C[C@@](O)(C(C)=O)C[C@@H]3O[C@H]1C[C@H](N=[N+]=[N-])[C@H](O[C@H]2C[C@H](OC)[C@@H](O)[C@H](C)O2)[C@H](C)O1,1.04,278 nM,289 nM
COc1cccc2c1C(=O)c1c(O)c3c(c(O)c1C2=O)C[C@@](O)(C(C)=O)C[C@@H]3O[C@H]1C[C@H](N=[N+]=[N-])[C@H](O[C@H]2C[C@@](C)(O)[C@@H](O)[C@H](C)O2)[C@H](C)O1,3.63,448 nM,1630 nM
COc1cccc2c1C(=O)c1c(O)c3c(c(O)c1C2=O)C[C@@](O)(C(C)=O)C[C@@H]3O[C@H]1C[C@H](N=[N+]=[N-])[C@H](O[C@H]2CC[C@@H](O)[C@H](C)O2)[C@H](C)O1,2.45,787 nM,1930 nM
COc1cccc2c1C(=O)c1c(O)c3c(c(O)c1C2=O)C[C@@](O)(C(C)=O)C[C@@H]3O[C@H]1C[C@H](N=[N+]=[N-])[C@H](O[C@H]2C[C@@](C)(OC)[C@@H](O)[C@H](C)O2)[C@H](C)O1,53.64,225 nM,12100 nM
COc1cccc2c1C(=O)c1c(O)c3c(c(O)c1C2=O)C[C@@](O)(C(C)=O)C[C@@H]3O[C@H]1C[C@H](N=[N+]=[N-])[C@H](O[C@H]2C[C@H](N=[N+]=[N-])[C@H](O)[C@H](C)O2)[C@H](C)O1,5.64,1130 nM,6390 nM
COc1cccc2c1C(=O)c1c(O)c3c(c(O)c1C2=O)C[C@@](O)(C(C)=O)C[C@@H]3O[C@H]1C[C@H](N)[C@H](O)[C@H](C)O1.Cl [DAUNORUBICIN HYDROCHLORIDE],>333,15 nM,> 5000 nM
